Data on 29 compounds can be found in ChEMBL document CHEMBL3612025, “Synthesis and biological evaluation of novel aromatic-heterocyclic biphenyls as potent anti-leukemia agents” (Eur J Med Chem, 2015).

Broadly, the IC50 is the concentration needed to halve the response being measured. A lower IC50 goes with inhibition by little substance.

Bcr/Abl fusion protein, sequence (P00519 whole entry, the tested form may be a part): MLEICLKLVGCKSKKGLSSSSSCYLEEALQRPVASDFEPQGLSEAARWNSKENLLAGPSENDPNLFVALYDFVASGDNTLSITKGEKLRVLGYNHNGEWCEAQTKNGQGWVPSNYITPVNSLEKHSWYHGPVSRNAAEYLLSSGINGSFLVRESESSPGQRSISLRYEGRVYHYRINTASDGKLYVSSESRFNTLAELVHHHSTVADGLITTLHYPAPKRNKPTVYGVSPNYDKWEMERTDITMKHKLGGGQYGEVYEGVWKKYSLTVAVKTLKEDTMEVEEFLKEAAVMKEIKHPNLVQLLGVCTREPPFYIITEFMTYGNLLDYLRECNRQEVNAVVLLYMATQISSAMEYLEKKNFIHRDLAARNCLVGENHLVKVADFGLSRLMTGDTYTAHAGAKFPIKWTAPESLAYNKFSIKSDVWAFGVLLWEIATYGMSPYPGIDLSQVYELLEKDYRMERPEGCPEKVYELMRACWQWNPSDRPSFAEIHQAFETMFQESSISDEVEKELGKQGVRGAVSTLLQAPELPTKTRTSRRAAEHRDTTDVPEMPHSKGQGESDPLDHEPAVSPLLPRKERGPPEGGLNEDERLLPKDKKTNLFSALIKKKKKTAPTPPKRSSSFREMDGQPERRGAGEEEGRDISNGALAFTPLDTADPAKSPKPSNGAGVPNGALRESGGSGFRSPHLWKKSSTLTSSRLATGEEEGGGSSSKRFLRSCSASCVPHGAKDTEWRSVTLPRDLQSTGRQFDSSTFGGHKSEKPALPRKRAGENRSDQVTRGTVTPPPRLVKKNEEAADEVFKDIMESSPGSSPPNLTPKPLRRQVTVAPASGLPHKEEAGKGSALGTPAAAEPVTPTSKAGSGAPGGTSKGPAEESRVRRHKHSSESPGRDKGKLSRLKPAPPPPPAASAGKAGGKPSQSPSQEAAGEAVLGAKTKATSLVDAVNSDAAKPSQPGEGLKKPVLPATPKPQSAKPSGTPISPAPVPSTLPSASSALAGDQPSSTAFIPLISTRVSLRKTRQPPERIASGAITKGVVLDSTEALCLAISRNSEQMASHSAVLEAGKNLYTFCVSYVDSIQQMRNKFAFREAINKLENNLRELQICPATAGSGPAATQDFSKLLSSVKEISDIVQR
Bcr/Abl fusion protein, sequence (P11274 whole entry, further chain, the tested form may be a part): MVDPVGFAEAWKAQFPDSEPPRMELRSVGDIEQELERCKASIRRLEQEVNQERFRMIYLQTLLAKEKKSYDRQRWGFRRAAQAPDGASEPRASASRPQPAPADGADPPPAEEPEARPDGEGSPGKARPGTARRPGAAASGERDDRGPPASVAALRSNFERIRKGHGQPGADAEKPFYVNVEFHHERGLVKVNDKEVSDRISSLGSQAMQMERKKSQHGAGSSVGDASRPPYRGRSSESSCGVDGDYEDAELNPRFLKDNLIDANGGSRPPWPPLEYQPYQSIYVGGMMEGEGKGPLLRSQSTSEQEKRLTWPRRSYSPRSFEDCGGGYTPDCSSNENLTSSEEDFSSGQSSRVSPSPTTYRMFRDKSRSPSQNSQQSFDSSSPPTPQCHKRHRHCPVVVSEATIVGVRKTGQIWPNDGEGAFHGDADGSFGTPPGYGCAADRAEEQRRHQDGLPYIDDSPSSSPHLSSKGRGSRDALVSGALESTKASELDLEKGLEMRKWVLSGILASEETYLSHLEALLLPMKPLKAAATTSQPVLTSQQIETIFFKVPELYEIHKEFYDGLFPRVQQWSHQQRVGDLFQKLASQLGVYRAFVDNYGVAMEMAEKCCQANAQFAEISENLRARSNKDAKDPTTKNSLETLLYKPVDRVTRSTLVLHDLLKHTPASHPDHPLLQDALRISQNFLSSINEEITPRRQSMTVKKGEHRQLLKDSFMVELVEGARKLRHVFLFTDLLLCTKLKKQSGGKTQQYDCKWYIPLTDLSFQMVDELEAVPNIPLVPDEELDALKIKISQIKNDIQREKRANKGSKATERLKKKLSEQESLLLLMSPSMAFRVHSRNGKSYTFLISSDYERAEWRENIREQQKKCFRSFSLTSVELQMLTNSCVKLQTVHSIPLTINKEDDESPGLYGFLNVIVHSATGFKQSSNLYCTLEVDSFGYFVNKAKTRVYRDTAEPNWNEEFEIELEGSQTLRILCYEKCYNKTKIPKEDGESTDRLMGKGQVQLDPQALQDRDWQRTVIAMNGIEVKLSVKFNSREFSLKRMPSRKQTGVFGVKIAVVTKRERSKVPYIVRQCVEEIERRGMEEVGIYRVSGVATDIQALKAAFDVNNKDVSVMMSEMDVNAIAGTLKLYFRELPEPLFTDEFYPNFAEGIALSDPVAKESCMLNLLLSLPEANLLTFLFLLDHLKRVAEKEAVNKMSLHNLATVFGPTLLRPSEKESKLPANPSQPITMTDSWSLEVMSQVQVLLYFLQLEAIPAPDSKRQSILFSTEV

The first assay has as its system K562. Kind of assay: Antiproliferative activity against imatinib-resistant human K562 cells after 48 hrs by MTT assay. It is filed as functional, cell-based. Conditions: K562, 48 h. In a few lines: (§1)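 Human CML K562 line grown in RPMI-1640 with 10% FBS, penicillin G and streptomycin (100 units/ml each) at 37°C, 5% CO2. 2000 cells/well were seeded and compounds were added at four concentrations 48 h later, in triplicate. After 48 h exposure, MTT (5 mg/ml) was added for 4 h. Formazan was dissolved in DMSO and read at 490 nm. IC50 is the mean of three experiments.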
Background: Tetrazolium dyes change colour on reduction, which living cells bring about.
For the compound `COc1cccc(C(=O)N2CCN(C(=O)c3ccc(-c4ccccn4)cc3)CC2)c1`, the IC50 was 57.3 µM.

Turning to `O=C(c1ccc(-c2cccnc2)cc1)N1CCN(C(=O)c2cccc(F)c2)CC1`, the midpoint of inhibition, the IC50, lay at 81.6 µM.

For `Cc1ccnc(-c2ccc(C(=O)N3CCN(C(=O)c4cccc(C(F)(F)F)c4)CC3)cc2)c1`, the midpoint of inhibition, the IC50, lay at 947 µM.

`Cc1ccnc(-c2ccc(C(=O)N3CCN(C(=O)c4cccc(F)c4)CC3)cc2)c1` had an IC50 above 1000 µM.

Regarding `COc1cccc(C(=O)N2CCN(C(=O)c3ccc(-c4cc(C)ccn4)cc3)CC2)c1`, inhibition was half-maximal at 494 µM (IC50).

Turning to `COc1cccc(C(=O)N2CCN(C(=O)c3ccc(-c4ccc(C)nc4)cc3)CC2)c1`, the midpoint of inhibition, the IC50, lay at 304 µM.

As to `O=C(c1ccc(Br)cc1)N1CCN(C(=O)c2ccc(-c3cccs3)cc2)CC1`, the IC50 was 86.3 µM.

For `COc1cccc(C(=O)N2CCN(C(=O)c3ccc(-c4nccs4)cc3)CC2)c1`, half-maximal inhibition (IC50) required 492 µM.

As for `Cc1ccc(NC(=O)c2ccc(CN3CCN(C)CC3)cc2)cc1Nc1nccc(-c2cccnc2)n1` [IMATINIB], the IC50 worked out at 15.7 µM.

A further assay addresses Bcr/Abl fusion protein (Homo sapiens, UniProt P00519). Kind of assay: Inhibition of Bcr-Abl (unknown origin) after 60 mins by luminescent kinase assay. It is filed as protein assay.
Details: not given
`O=C(c1ccc(-c2ccccn2)cc1)N1CCN(C(=O)c2cccc(C(F)(F)F)c2)CC1` showed an IC50 above 500 µM.

`COc1cccc(C(=O)N2CCN(C(=O)c3ccc(-c4ccccn4)cc3)CC2)c1` had an IC50 of 0.066 µM.

`CC(C)(C)c1ccc(C(=O)N2CCN(C(=O)c3ccc(-c4ccccn4)cc3)CC2)cc1` displayed an IC50 of 1.16 µM.

For `CN(C)c1cccc(C(=O)N2CCN(C(=O)c3ccc(-c4ccccn4)cc3)CC2)c1`, the IC50 is 45.6 µM.

In turn, `O=C(c1ccc(-c2cccnc2)cc1)N1CCN(C(=O)c2cccc(F)c2)CC1` yielded an IC50 of 0.276 µM.

Consider `COc1cccc(C(=O)N2CCN(C(=O)c3ccc(-c4cccnc4)cc3)CC2)c1`, for which the IC50 is 60.7 µM.

As for `Cc1ccnc(-c2ccc(C(=O)N3CCN(C(=O)c4cccc(C(F)(F)F)c4)CC3)cc2)c1`, the IC50 was 0.112 µM.

On to `Cc1ccnc(-c2ccc(C(=O)N3CCN(C(=O)c4cccc(F)c4)CC3)cc2)c1`, for which the IC50 was determined as 63.3 µM.

Turning to `COc1cccc(C(=O)N2CCN(C(=O)c3ccc(-c4cc(C)ccn4)cc3)CC2)c1`, the IC50 was determined as 0.94 µM.

Regarding `Cc1ccnc(-c2ccc(C(=O)N3CCN(C(=O)c4ccc(C(C)(C)C)cc4)CC3)cc2)c1`, the IC50 was above 500 µM.

The compound `Cc1ccnc(-c2ccc(C(=O)N3CCN(C(=O)c4cccc(N(C)C)c4)CC3)cc2)c1` registered an IC50 of 19.1 µM.

In turn, `Cc1ccc(-c2ccc(C(=O)N3CCN(C(=O)c4cccc(F)c4)CC3)cc2)cn1` gave a 50% inhibitory concentration (IC50) above 500 µM.

In the case of `COc1cccc(C(=O)N2CCN(C(=O)c3ccc(-c4ccc(C)nc4)cc3)CC2)c1`, the midpoint of inhibition, the IC50, lay at 0.143 µM.

Regarding `Cc1ccc(-c2ccc(C(=O)N3CCN(C(=O)c4cccc(N(C)C)c4)CC3)cc2)cn1`, the IC50 is above 500 µM.

As to `O=C(c1ccc(-c2cccs2)cc1)N1CCN(C(=O)c2cccc(F)c2)CC1`, the midpoint of inhibition, the IC50, lay at 5.05 µM.

On to `COc1cccc(C(=O)N2CCN(C(=O)c3ccc(-c4cccs4)cc3)CC2)c1`, for which the IC50 worked out at 89.7 µM.

`O=C(c1ccc(Br)cc1)N1CCN(C(=O)c2ccc(-c3cccs3)cc2)CC1` had an IC50 of 0.073 µM.

The compound `CN(C)c1cccc(C(=O)N2CCN(C(=O)c3ccc(-c4cccs4)cc3)CC2)c1` showed an IC50 of 0.321 µM.

The compound `O=C(c1ccc(-c2nccs2)cc1)N1CCN(C(=O)c2cccc(F)c2)CC1` had an IC50 of 444 µM.

For `COc1cccc(C(=O)N2CCN(C(=O)c3ccc(-c4nccs4)cc3)CC2)c1`, the IC50 was found to be 0.016 µM.

With `O=C(c1ccc(Br)cc1)N1CCN(C(=O)c2ccc(-c3nccs3)cc2)CC1`, the IC50 worked out at 0.421 µM.

Take `CN(C)c1cccc(C(=O)N2CCN(C(=O)c3ccc(-c4nccs4)cc3)CC2)c1`: the midpoint of inhibition, the IC50, lay at 1.84 µM.

In turn, `O=C(c1ccc(-c2nccs2)cc1)N1CCN(C(=O)c2ccc(Cl)cc2Cl)CC1` showed an IC50 above 500 µM.

A further assay relates to K562. Kind of assay: Antiproliferative activity against human K562 cells after 48 hrs by MTT assay. It counts as functional, cell-based. Conditions: K562, 48 h. In a few lines: as §1
As for `O=C(c1ccc(-c2ccccn2)cc1)N1CCN(C(=O)c2cccc(F)c2)CC1`, the IC50 was above 500 µM.

In the case of `O=C(c1ccc(-c2ccccn2)cc1)N1CCN(C(=O)c2cccc(C(F)(F)F)c2)CC1`, the IC50 was above 500 µM.

The compound `COc1cccc(C(=O)N2CCN(C(=O)c3ccc(-c4ccccn4)cc3)CC2)c1` came in with an IC50 of 12.5 µM.

In turn, `CC(C)(C)c1ccc(C(=O)N2CCN(C(=O)c3ccc(-c4ccccn4)cc3)CC2)cc1` displayed an IC50 of 178 µM.

`CN(C)c1cccc(C(=O)N2CCN(C(=O)c3ccc(-c4ccccn4)cc3)CC2)c1` returned a concentration for half-maximal inhibition (IC50) of 29.7 µM.

With `O=C(c1ccc(-c2cccnc2)cc1)N1CCN(C(=O)c2cccc(C(F)(F)F)c2)CC1`, inhibition was half-maximal at 346 µM (IC50).

In turn, `O=C(c1ccc(-c2cccnc2)cc1)N1CCN(C(=O)c2cccc(F)c2)CC1` returned an IC50 of 63.4 µM.

In the case of `COc1cccc(C(=O)N2CCN(C(=O)c3ccc(-c4cccnc4)cc3)CC2)c1`, it took 140 µM to reach half-maximal inhibition (IC50).

With `CN(C)c1cccc(C(=O)N2CCN(C(=O)c3ccc(-c4cccnc4)cc3)CC2)c1`, the IC50 is above 500 µM.

The compound `Cc1ccnc(-c2ccc(C(=O)N3CCN(C(=O)c4cccc(C(F)(F)F)c4)CC3)cc2)c1` came in with an IC50 of 41.6 µM.

Regarding `Cc1ccnc(-c2ccc(C(=O)N3CCN(C(=O)c4cccc(F)c4)CC3)cc2)c1`, it took 74.2 µM to reach half-maximal inhibition (IC50).

Turning to `COc1cccc(C(=O)N2CCN(C(=O)c3ccc(-c4cc(C)ccn4)cc3)CC2)c1`, inhibition was half-maximal at 76.1 µM (IC50).

The compound `Cc1ccnc(-c2ccc(C(=O)N3CCN(C(=O)c4ccc(C(C)(C)C)cc4)CC3)cc2)c1` yielded an IC50 of 58.3 µM.

`Cc1ccnc(-c2ccc(C(=O)N3CCN(C(=O)c4cccc(N(C)C)c4)CC3)cc2)c1` registered an IC50 of 31.4 µM.

As for `Cc1ccc(-c2ccc(C(=O)N3CCN(C(=O)c4cccc(C(F)(F)F)c4)CC3)cc2)cn1`, it took 47.1 µM to reach half-maximal inhibition (IC50).

In the case of `Cc1ccc(-c2ccc(C(=O)N3CCN(C(=O)c4cccc(F)c4)CC3)cc2)cn1`, the IC50 amounted to 64.5 µM.

For `COc1cccc(C(=O)N2CCN(C(=O)c3ccc(-c4ccc(C)nc4)cc3)CC2)c1`, inhibition was half-maximal at 261 µM (IC50).

Take `Cc1ccc(-c2ccc(C(=O)N3CCN(C(=O)c4cccc(N(C)C)c4)CC3)cc2)cn1`: it took 110 µM to reach half-maximal inhibition (IC50).

As to `O=C(c1ccc(-c2cccs2)cc1)N1CCN(C(=O)c2cccc(F)c2)CC1`, the IC50 turned out to be 13.5 µM.

In turn, `COc1cccc(C(=O)N2CCN(C(=O)c3ccc(-c4cccs4)cc3)CC2)c1` displayed an IC50 of 152 µM.

Regarding `O=C(c1ccc(Br)cc1)N1CCN(C(=O)c2ccc(-c3cccs3)cc2)CC1`, the IC50 was determined as 29.9 µM.

As to `CN(C)c1cccc(C(=O)N2CCN(C(=O)c3ccc(-c4cccs4)cc3)CC2)c1`, it took 96.7 µM to reach half-maximal inhibition (IC50).

Consider `O=C(c1ccc(-c2cccs2)cc1)N1CCN(C(=O)c2ccc(Cl)cc2Cl)CC1`, for which the IC50 stood at 30.5 µM.

`O=C(c1ccc(-c2nccs2)cc1)N1CCN(C(=O)c2cccc(F)c2)CC1` showed an IC50 above 500 µM.

Regarding `COc1cccc(C(=O)N2CCN(C(=O)c3ccc(-c4nccs4)cc3)CC2)c1`, the IC50 stood at 271 µM.

Regarding `O=C(c1ccc(Br)cc1)N1CCN(C(=O)c2ccc(-c3nccs3)cc2)CC1`, the IC50 is above 500 µM.

`CN(C)c1cccc(C(=O)N2CCN(C(=O)c3ccc(-c4nccs4)cc3)CC2)c1` yielded an IC50 of 117 µM.

Consider `O=C(c1ccc(-c2nccs2)cc1)N1CCN(C(=O)c2ccc(Cl)cc2Cl)CC1`, for which the IC50 was above 500 µM.

Turning to `Cc1ccc(NC(=O)c2ccc(CN3CCN(C)CC3)cc2)cc1Nc1nccc(-c2cccnc2)n1` [IMATINIB], the IC50 amounted to 1.16 µM.
